Test results taken from publication PMC6391190 (Pharmacological research, 2019).
“And” between values parts separate entries of the source, which are not always exact repeats. Equal entries are not always repeated. “Also recorded” adds a separate entry of the source.

Tests used:
BCRP [1] = assay: Hoechst 33342 transport; type: cell-based, human
BCRP [2] = assay: qPCR of BCRP mRNA in BeWo trophoblast cells; type: cell-based, human; conditions: for inhibition of AEA-mediated down-regulation of BCRP mRNA: 0.1 μM, co-treatment with AEA 10 μM; for reversal of the effects of AEA on BCRP: SB366791 1 μM, GW6471 5 μM, GW9662 5 μM, PD98059
intracellular cAMP = assay: Measurement of intracellular cAMP; type: cell-based, human; conditions: 1 h, BeWo
BeWo cells [3] = conditions: for effect alone on BeWo cell viability: AEA 10 μM or Ko143 1 μM alone, data not shown
BCRP promoter = assay: ChIP of p-CREB binding to the BCRP promoter in BeWo cells; type: cell-based, human; conditions: 1 h
BCRP [4] = assay: BODIPY-glyburide Transwell transport across BeWo monolayers; type: cell-based, human; conditions: for reduction of transepithelial transport of BODIPY-glyburide: after 2 h
BeWo cells [5] = test system: BeWo cells
BCRP [6] = assay: qPCR of BCRP mRNA in human term placental explants; type: cell-based; conditions: AEA 1 μM, 24 h
How it was run: (§1)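 Term placental explants were cultured 24 h with AEA (1 μM, 0.05% ethanol final), replenished after 12 h. Explants were snap-frozen and homogenized in RNAzol (bead homogenizer, 4 min, 40 Hz). Reverse transcription used 1000 ng RNA with random primers and MultiScribe (25°C 10 min, 37°C 120 min, 85°C 5 min), then qPCR. Values are means of 3 placentas (3-6 samples each) ± SE.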

[7] = test system: syncytialization-related genes (hCGα, syncytin-1, syncytin-2); assay: qPCR of syncytialization-related genes in human term placental explants; type: cell-based
How it was run: as §1

[8] = test system: syncytialization markers (hCGβ, syncytin-2, syncytin-1, hCGα); assay: qPCR of syncytialization markers in BeWo trophoblast cells; type: cell-based, human
How it was run: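 BeWo cells took AEA (ethanol vehicle) either at 10 μM over a time course (including 18, 24 and 48 h, with time-matched vehicle controls) or at 0.01-10 μM for 24 h. Cells were scraped into RNAzol and homogenized. Reverse transcription used 1000 ng RNA with random primers (25°C 10 min, 37°C 120 min, 85°C 5 min), followed by qPCR; mean ± SE, n = 4.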

CREB = assay: Western blot of CREB phosphorylation in BeWo cells; type: cell-based, human; conditions: 1 h
[9] = cited from earlier work
human placental explants = assay: Morphology of placental explants; type: cell-based; conditions: anandamide treatment; data not shown
BCRP [10] = assay: Western blot of BCRP protein in human term placental explants; type: cell-based; conditions: AEA 1 μM, 24 h, densitometry
BCRP [11] = assay: Zearalenone transport with HPLC measurement in BeWo cells; type: cell-based, human; conditions: for percent efflux of zearalenone: BeWo
BCRP [12] = assay: Western blot of BCRP protein in BeWo cells; type: cell-based, human; conditions: AEA 10 μM, 24 h
How it was run: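 BeWo cells exposed 24 h to AEA (10 μM) or vehicle; AEA was dissolved in ethanol. Cells were lysed in 20 mM Tris-HCl, 150 mM NaCl, 5 mM EDTA, 1% Triton X-100 with protease inhibitor cocktail. Western blotting detected BCRP at 72 kDa, with β-actin (42 kDa) as the loading control. Densitometry was performed.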

[13] = AEA 1 μM, 24 h, human term placental explants
[14] = forskolin 50 μM, 24h, data not shown

Molecule: Nc1ncnc2c1nc(Br)n2[C@@H]1O[C@@H]2COP(=O)(O)O[C@H]2[C@H]1O [8-Br-cAMP]
- prevention of AEA lowering of Hoechst 33342 efflux (BCRP [1]; 8-Br-cAMP 1 mM with AEA 10 μM, 24 h, BeWo): completely prevented
- effect itself on Hoechst 33342 transport (BCRP [1]; 8-Br-cAMP 1 mM, 24 h, BeWo): no effect
- attenuation of AEA down-regulation of BCRP expression and efflux activity (BCRP [2]; 8-Br-cAMP 1 mM, 24 h with AEA 10 μM, 24 h, BeWo): abrogated; also recorded: completely attenuated

Molecule: CCCCC/C=C\C/C=C\C/C=C\C/C=C\CCCC(=O)NCCO [AEA, anandamide]
- basal intracellular levels of cAMP (intracellular cAMP; AEA 10 μM, control 34.8): 12.4 pmol/mg protein
- intracellular levels of cAMP (intracellular cAMP; forskolin 50 μM + AEA 10 μM): 8,250 pmol/mg protein
- effect alone on BeWo cell viability (BeWo cells [3]): Neither Ko143 nor AEA alone affected
- effect on ability of BeWo cells to efflux Hoechst 33342 (BCRP [1]; AEA 10 μM present during uptake and efflux phase (untreated cells)): did not impact
- BCRP efflux activity (percent efflux of Hoechst 33342) (BCRP [1]; AEA 10 μM, 24 h pre-treatment, BeWo): 15%
- time of maximal reduction of BCRP mRNA (BCRP [2]; AEA 10 μM, BeWo, return to control levels by 48 h): 24 h
- lowest concentration at which repression of BCRP was observed (BCRP [2]; BeWo cells): 10 nM
- decrease of BCRP mRNA expression (BCRP [2]; all AEA concentrations between 0.01 μM and 10 μM, 24 h, BeWo): 30-50%
- decrease of p-CREB binding to the BCRP promoter (BCRP promoter; AEA 10 μM): 68%
- reduction of transepithelial transport of BODIPY-glyburide (BCRP [4]; AEA 10 μM, 24 h): 20%
- reduction in the intracellular concentration of AEA (BeWo cells [5]; human, 30 min, 100 nM): 44%
- reduction of BCRP mRNA expression (BCRP [6]): 46%
- reduction of hCGα mRNA expression [7, 13]: 48%
- reduction of syncytin-1 mRNA expression [7, 13]: 25%
- syncytin-2 mRNA expression ([7]; AEA treatment of placental explants, data not shown): unchanged
- lowering of hCGβ mRNA expression ([8]; AEA 0.01 μM, 24 h, BeWo): 71%
- lowering of syncytin-2 mRNA expression ([8]; AEA 1 μM, 24 h, BeWo): 40%
- decrease of hCGβ mRNA expression ([8]; AEA 10 μM, 18 and 24 h, BeWo): 40-50%
- decrease of syncytin-2 mRNA expression ([8]; AEA 10 μM, 18 and 24 h, BeWo): 40-50%
- expression of syncytin-1 or hCGα mRNAs ([8]; BeWo cells, data not shown): did not alter
- forskolin-induced phosphorylation of CREB (CREB; AEA 10 μM co-treated with forskolin 50 μM): completely inhibited; also recorded: abolished
- p-CREB relative to total CREB protein (CREB; AEA 10 μM): no p-CREB was detected
- half-life in vivo [9]: < 5 min
- changes to the morphology of the explants (human placental explants): did not induce any visible changes
- down-regulation of BCRP protein (BCRP [10]): 30%
- percent efflux of zearalenone (BCRP [11]; AEA 10 μM, 24 h): 33%
- BCRP protein expression (BCRP [12]): reduced protein expression

Molecule: COc1ccc(C(=O)c2c(C)n(CCN3CCOCC3)c3cc(I)ccc23)cc1 [AM630]
- inhibition of AEA-mediated down-regulation of BCRP mRNA (BCRP [2]; 24 h, BeWo): abrogated; also recorded: completely inhibited

Molecule: COc1cc(CNC(=O)CCCC/C=C/C(C)C)ccc1O [Capsaicin]
- effect on BCRP expression (BCRP [2]; capsaicin 1 μM, 24 h, BeWo, data not shown): no effect

Molecule: CCC(=O)NC[C@H](Cc1ccc(OCCc2nc(-c3ccccc3)oc2C)cc1)N/C(C)=C\C(=O)c1ccc(C(F)(F)F)cc1 [GW6471]
- reversal of the effects of AEA on BCRP (BCRP [2]; BeWo, data not shown): none of these chemicals reversed the effects of AEA

Molecule: O=C(Nc1ccccc1)c1cc([N+](=O)[O-])ccc1Cl [GW9662]
- reversal of the effects of AEA on BCRP (BCRP [2]; BeWo, data not shown): none of these chemicals reversed the effects of AEA

Molecule: CCOc1ccc(-c2nc3ccc(-c4nc5ccc(N6CCN(C)CC6)cc5[nH]4)cc3[nH]2)cc1 [Hoechst 33342]
- percent efflux of Hoechst 33342 taken up (BCRP [1]; vehicle-treated/control BeWo cells, Hoechst 33342 5 μM): 35% and 33%

Molecule: COc1ccc2c3c([nH]c2c1)[C@H](CC(C)C)N1C(=O)[C@H](CCC(=O)OC(C)(C)C)NC(=O)[C@@H]1C3 [Ko143]
- effect alone on BeWo cell viability (BeWo cells [3]): Neither Ko143 nor AEA alone affected
- BCRP efflux activity (percent efflux of Hoechst 33342) (BCRP [1]; Ko143 1 μM present during assay, BeWo): 8%
- reduction of transepithelial transport of BODIPY-glyburide (BCRP [4]; Ko143 1 μM, present during assay): 32%
- effect on AEA retention (BeWo cells [5]; Ko143 1 μM, 3H-AEA 100 nM, BeWo): had no impact
- percent efflux of zearalenone (BCRP [11]; Ko143 1 μM): 49%

Molecule: COc1cccc(-c2cc(=O)c3ccccc3o2)c1N [PD98059]
- reversal of the effects of AEA on BCRP (BCRP [2]; BeWo, data not shown): none of these chemicals reversed the effects of AEA

Molecule: COc1cccc(NC(=O)/C=C/c2ccc(Cl)cc2)c1 [SB366791]
- reversal of the effects of AEA on BCRP (BCRP [2]; BeWo, data not shown): none of these chemicals reversed the effects of AEA

Molecule: C[C@H]1CCCC(=O)CCC/C=C/c2cc(O)cc(O)c2C(=O)O1 [ZLN, zearalenone]
- percent efflux of accumulated zearalenone (BCRP [11]; vehicle-treated BeWo cells, zearalenone 50 μM): 71%

Molecule: C=C[C@@]1(C)CC(=O)[C@]2(O)[C@@]3(C)[C@@H](O)CCC(C)(C)[C@@H]3[C@H](O)[C@H](OC(C)=O)[C@@]2(C)O1 [forskolin]
- intracellular levels of cAMP (intracellular cAMP; forskolin 50 μM): 12,800 pmol/mg protein
- effect on AEA-mediated reduction of Hoechst 33342 efflux (BCRP [1]; [14]): had no effect
- inhibition of AEA-mediated reduction of BCRP transcription (BCRP [2]; [14]): partially inhibited
- reduction in p-CREB binding to the BCRP promoter (BCRP promoter; co-treatment with AEA 10 μM and forskolin 50 μM): 12%
- CREB phosphorylation (CREB; forskolin 50 μM): consistently increased

Molecule: Cc1c(C(=O)NN2CCCCC2)nn(-c2ccc(Cl)cc2Cl)c1-c1ccc(Cl)cc1 [rimonabant]
- inhibition of AEA-mediated down-regulation of BCRP mRNA (BCRP [2]; 24 h, BeWo): only partially inhibited

Molecule: C[C@H]1CCC[C@H](O)CCCCCc2cc(O)cc(O)c2C(=O)O1 [α-ZRN, α-zearalanol]
- LC50 values, AEA (BeWo cells [3]; human): 27.4 ± 9.1 µM
- LC50 values, Ko143 (BeWo cells [3]; human): 36.0 ± 10.1 µM

Molecule: Lucifer yellow
- percent of Lucifer yellow rejection (BCRP [4]; Lucifer yellow 20 μM, BeWo monolayer integrity): 95.3 ± 3.7%
